Measurements published in ChEMBL document CHEMBL5104115, “Design, synthesis of novel triptolide-glucose conjugates targeting glucose Transporter-1 and their selective antitumor effect” (Eur J Med Chem, 2022).
The source made the active and inactive calls. The rule behind the calls is not given here.

How the values were obtained:
[1] = Cytotoxicity against HUVEC incubated for 72 hrs by MTT assay; type: toxicity, cell-based; details: human, HUVEC cells
Method in brief: (§1)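 Cells seeded at 4000/well, incubated overnight, then exposed to a range of concentrations, or DMSO vehicle, for 72 h. MTT (5 mg/mL solution) added for 4 h and formazan dissolved in DMSO. Absorbance read at 570 nm, and IC50 derived from the curves. Tumor lines were grown in RPMI 1640; HUVEC, HaCaT and LO2 were grown in DMEM, each with 10% FBS at 37 °C and 5% CO2.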

NCI-H1975 [2] = assay: Cytotoxicity against human NCI-H1975 cells incubated for 72 hrs by MTT assay; type: functional, cell-based; details: NCI-H1975, 72 h; method in brief: as §1
[3] = Cytotoxicity against human L02 cells incubated for 72 hrs by MTT assay; type: toxicity, cell-based; method in brief: as §1
HT-29 = assay: Cytotoxicity against human HT-29 cells incubated for 72 hrs by MTT assay; type: functional, cell-based; details: HT-29, 72 h; method in brief: as §1
SW-620 = assay: Cytotoxicity against human SW-620 cells incubated for 72 hrs by MTT assay; type: functional, cell-based; details: SW-620, 72 h; method in brief: as §1
[4] = Cytotoxicity against human HaCaT cells incubated for 72 hrs by MTT assay; type: toxicity, cell-based; method in brief: as §1
NCI-H460 [5] = assay: Cytotoxicity against human NCI-H460 cells incubated for 72 hrs by MTT assay; type: functional, cell-based; details: NCI-H460, 72 h; method in brief: as §1
HCT-116 = assay: Cytotoxicity against human HCT-116 cells incubated for 72 hrs by MTT assay; type: functional, cell-based; details: HCT-116, 72 h; method in brief: as §1
MDA-MB-231 = assay: Cytotoxicity against human MDA-MB-231 cells incubated for 72 hrs by MTT assay; type: functional, cell-based; details: MDA-MB-231, 72 h; method in brief: as §1
[6] = Octanol-water partition coefficient, logD of the compound in PBS at pH 7.4 by liquid chromatography based mass spectrometric analysis; type: physicochemical
Method in brief: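 Shake-flask method: 3.0 mg compound dissolved in PBS-saturated n-octanol and rotated 24 h at room temperature. The octanol phase was then mixed with octanol-saturated PBS, rotated another 24 h and centrifuged. Both phases quantified by LC-MS against a standard curve, and log P = log(C octanol/C water).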

NCI-H1975 [7] = assay: Antitumor activity against human NCI-H1975 cells xenografted in BALB/c nude mouse assessed as tumor growth inhibition at 15 mg/kg, ip, q3d for 2 weeks relative to control; details: NCI-H1975, 336 h, read-out: TGI
[8] = Toxicity in BALB/c nude mouse xenografted with human NCI-H1975 cells assessed as decreased spermatogenic cells at 0.2 mg/kg administered ip, qd for 2 weeks; details: in vivo, 336 h
[9] = Toxicity in BALB/c nude mouse xenografted with human NCI-H1975 cells assessed as morphological change in lung at 0.2 mg/kg administered ip, qd for 2 weeks; details: in vivo, 336 h
NCI-H460 [10] = assay: Induction of apoptosis in human NCI-H460 cells assessed as early apoptotic cells at 0.01 uM measured after 48 hrs by Annexin V-FITC/PI staining method (reference value: 3.46%); type: functional
NCI-H460 [11] = assay: Induction of apoptosis in human NCI-H460 cells assessed as early apoptotic cells at 0.1 uM measured after 48 hrs by Annexin V-FITC/PI staining method (reference value: 3.46%); type: functional
[12] = Toxicity in BALB/c nude mouse xenografted with human NCI-H1975 cells assessed as morphological change in liver at 0.2 mg/kg administered ip, qd for 2 weeks; details: in vivo, 336 h
NCI-H460 [13] = assay: Induction of apoptosis in human NCI-H460 cells assessed as late apoptotic cells at 0.1 uM measured after 48 hrs by Annexin V-FITC/PI staining method (reference value: 8.57%); type: functional
NCI-H460 [14] = assay: Induction of ROS accumulation in human NCI-H460 cells measured upto 100 nM after 42 to 48 hrs by DCFH-DA staining based flow cytometric analysis; type: functional, cell-based; details: time 42-48 hrs
Method in brief: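 NCI-H460 cells exposed for 42 h or 48 h, then suspended in 1% BSA DPBS. DCFH-DA (from a 10 mM stock) added and incubated 30 min in the dark, followed by washing. DCF fluorescence taken from flow-cytometry histograms and expressed as percentage relative to untreated control.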

NCI-H460 [15] = assay: Induction of apoptosis in human NCI-H460 cells assessed as late apoptotic cells at 1 uM measured after 48 hrs by Annexin V-FITC/PI staining method (reference value: 8.57%); type: functional
NCI-H460 [16] = assay: Induction of apoptosis in human NCI-H460 cells assessed as viable cells at 1 uM measured after 48 hrs by Annexin V-FITC/PI staining method (reference value: 86.4%); type: functional; details: read-out: Activity
NCI-H460 [17] = assay: Induction of apoptosis in human NCI-H460 cells assessed as late apoptotic cells at 0.01 uM measured after 48 hrs by Annexin V-FITC/PI staining method (reference value: 8.57%); type: functional
NCI-H460 [18] = assay: Induction of apoptosis in human NCI-H460 cells assessed as viable cells at 0.1 uM measured after 48 hrs by Annexin V-FITC/PI staining method (reference value: 86.4%); type: functional; details: read-out: Activity
[19] = Toxicity in BALB/c nude mouse xenografted with human NCI-H1975 cells assessed as reduction of cytoplasmic vacuoles at 0.2 mg/kg administered ip, qd for 2 weeks; details: in vivo, 336 h
[20] = Toxicity in BALB/c nude mouse xenografted with human NCI-H1975 cells assessed as degeneration of inter tube connective tissue at 0.2 mg/kg administered ip, qd for 2 weeks; details: in vivo, 336 h
[21] = Stability in mouse serum measured after 8 hrs by HPLC analysis; type: ADME, cell-free
[22] = Toxicity in BALB/c nude mouse xenografted with human NCI-H1975 cells assessed as reduction of cytoplasmic nuclei at 0.2 mg/kg administered ip, qd for 2 weeks; details: in vivo, 336 h
[23] = Toxicity in BALB/c nude mouse xenografted with human NCI-H1975 cells assessed as irregular spermatogenic tubules at 0.2 mg/kg administered ip, qd for 2 weeks; details: in vivo, 336 h
NCI-H460 [24] = assay: Induction of apoptosis in human NCI-H460 cells assessed as necrotic cells at 0.01 uM measured after 48 hrs by Annexin V-FITC/PI staining method (reference value: 1.59%); type: functional
NCI-H1975 [25] = assay: Antitumor activity against human NCI-H1975 cells xenografted in BALB/c nude mouse assessed as tumor growth inhibition at 0.2 mg/kg, ip, qd for 2 weeks relative to control; details: NCI-H1975, 336 h, read-out: TGI
[26] = Toxicity in BALB/c nude mouse xenografted with human NCI-H1975 cells assessed as morphological change in heart at 0.2 mg/kg administered ip, qd for 2 weeks; details: in vivo, 336 h
NCI-H460 [27] = assay: Induction of apoptosis in human NCI-H460 cells assessed as necrotic cells at 1 uM measured after 48 hrs by Annexin V-FITC/PI staining method (reference value: 1.59%); type: functional
NCI-H460 [28] = assay: Down regulation of RNA polymerase II in human NCI-H460 cells measured after 48 hrs by Western blotting analysis; type: functional, cell-based
Method in brief: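 NCI-H460 cells treated for 48 h, harvested by trypsinization and lysed on ice in NP-40 buffer (50 mmol/L Tris pH 8.0, 150 mmol/L NaCl, 1% NP-40). Protein quantified by BCA and resolved by SDS-PAGE. Blots probed for RNA Pol II (1:1000), with GAPDH as loading control, and detected by chemiluminescence.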

NCI-H460 [29] = assay: Induction of apoptosis in human NCI-H460 cells assessed as early apoptotic cells at 1 uM measured after 48 hrs by Annexin V-FITC/PI staining method (reference value: 3.46%); type: functional
NCI-H460 [30] = assay: Induction of mitochondrial membrane potential loss in human NCI-H460 cells by flow cytometric analysis; type: functional, cell-based
Method in brief: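 Treated NCI-H460 cells suspended in 1% BSA DPBS and stained with TMRE (from a 1 mM stock) for 20 min in the dark. Cells then washed and resuspended in 1% BSA DPBS. Relative TMRE fluorescence intensity taken as the readout of membrane potential.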

NCI-H460 [31] = assay: Induction of apoptosis in human NCI-H460 cells assessed as necrotic cells at 0.1 uM measured after 48 hrs by Annexin V-FITC/PI staining method (reference value: 1.59%); type: functional
[32] = Toxicity in BALB/c nude mouse xenografted with human NCI-H1975 cells assessed as morphological change in kidney at 0.2 mg/kg administered ip, qd for 2 weeks; details: in vivo, 336 h
NCI-H460 [33] = assay: Induction of apoptosis in human NCI-H460 cells assessed as viable cells at 0.01 uM measured after 48 hrs by Annexin V-FITC/PI staining method (reference value: 86.4%); type: functional; details: read-out: Activity

CC(C)[C@]12O[C@H]1[C@@H]1O[C@]13[C@]1(O[C@H]1C[C@H]1C4=C(CC[C@@]13C)C(=O)OC4)[C@@H]2OC(=O)CCC(=O)O[C@H]1O[C@H](CO)[C@@H](O)[C@H](O)[C@H]1O
IC50 at 72 h [1]: 5680 nM | IC50 (NCI-H1975 [2]): 3420 nM | IC50 at 72 h [3]: 2150 nM | IC50 (HT-29): 5370 nM | IC50 (SW-620): 3860 nM | IC50 at 72 h [4]: 4300 nM | IC50 (NCI-H460 [5]): 4080 nM | IC50 (HCT-116): 1900 nM | IC50 (MDA-MB-231): 4420 nM

CC(C)[C@]12O[C@H]1[C@@H]1O[C@]13[C@]1(O[C@H]1C[C@H]1C4=C(CC[C@@]13C)C(=O)OC4)[C@@H]2OC(=O)CCC(=O)O[C@@H]1O[C@H](CO)[C@@H](O)[C@H](O)[C@H]1O
IC50 at 72 h [1]: 8140 nM | IC50 (NCI-H1975 [2]): 1860 nM | IC50 at 72 h [3]: 1380 nM | IC50 (HT-29): 2890 nM | IC50 (SW-620): 5510 nM | IC50 at 72 h [4]: 1630 nM | IC50 (NCI-H460 [5]): 2720 nM | IC50 (HCT-116): 2350 nM | logD [6]: -0.558 | IC50 (MDA-MB-231): 2280 nM

CC(=O)O[C@H]1C(=O)[C@@]2(C)[C@H]([C@H](OC(=O)c3ccccc3)[C@]3(O)C[C@H](OC(=O)[C@H](O)[C@@H](NC(=O)c4ccccc4)c4ccccc4)C(C)=C1C3(C)C)[C@]1(OC(C)=O)CO[C@@H]1C[C@@H]2O [PACLITAXEL]
inhibition in vivo at 15 mg/kg (NCI-H1975 [7]): 56.9%

CC(C)[C@]12O[C@H]1[C@@H]1O[C@]13[C@]1(O[C@H]1C[C@H]1C4=C(CC[C@@]13C)C(=O)OC4)[C@@H]2O [TRIPTOLIDE]
Activity [8]: Toxic | IC50 at 72 h [1]: 44 nM | Activity [9]: Non-Toxic | Activity (NCI-H460 [10]): 6.84% | IC50 (NCI-H1975 [2]): 2 nM | Activity (NCI-H460 [11]): 42.2% | Activity [12]: Non-Toxic | Activity (NCI-H460 [13]): 24.4% | Activity (NCI-H460 [14]): Active | Activity (NCI-H460 [15]): 5.7% | IC50 at 72 h [3]: 16 nM | viability at 1 µM (NCI-H460 [16]): 25.1% | Activity (NCI-H460 [17]): 3.17% | viability at 0.1 µM (NCI-H460 [18]): 29.5% | Activity [19]: Toxic | IC50 (HT-29): 47 nM | Activity [20]: Toxic | Stability [21]: Unstable | IC50 (SW-620): 163 nM | Activity [22]: Toxic | IC50 at 72 h [4]: 27 nM | IC50 (NCI-H460 [5]): 14 nM | Activity [23]: Toxic | Activity (NCI-H460 [24]): 2.2% | inhibition in vivo at 0.2 mg/kg (NCI-H1975 [25]): 28.6% | Activity [26]: Non-Toxic | Activity (NCI-H460 [27]): 2.34% | IC50 (HCT-116): 46 nM | Activity (NCI-H460 [28]): Active | Activity (NCI-H460 [29]): 56.8% | Activity (NCI-H460 [30]): Active | logD [6]: -0.56 | Activity (NCI-H460 [31]): 3.85% | Activity [32]: Non-Toxic | viability at 0.01 µM (NCI-H460 [33]): 87.8% | IC50 (MDA-MB-231): 51 nM
